Laboratory results reported in ChEMBL document CHEMBL1121902 (J Med Chem, 1981).
Counter-ions that a name gives are not always drawn.

Tests used:
[1] = Partition coefficient (logD7.4); format: physicochemical; details: octanol/water, pH 7.4
Summary of the method: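 Distribution between 1-octanol and 0.16 M pH 7.4 phosphate buffer (mutually presaturated). Compound at 10^-4 M in buffer was shaken 15 min with an equal volume of octanol, then centrifuged 10 min. Run in triplicate.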

[2] = Beta adrenergic receptor antagonist potency relative to propranolol.; format: functional
Summary of the method: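 Pentobarbital-anesthetized mongrel dogs. Isoproterenol dose-response curves (heart rate, contractile force, femoral artery flow) repeated after cumulative doses of 10, 100 and 1000 µg/kg of racemic hydrochloride in isotonic saline. Apparent pA2 taken from the curve shifts. […] One compound per dog, four dogs each.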

Canis familiaris [3] = organism: Canis familiaris; assay: Vasodilator potency relative to propranolol.; format: functional, Canis lupus familiaris
Summary of the method: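 Anesthetized mongrel dogs with a vascularly isolated, pump-perfused hindlimb at constant blood flow; the read-out is the fall in perfusion pressure. Bolus intraarterial injections in isotonic saline into the perfusion system, lowest doses first, compound order randomized at each level; four dogs. Dose to lower pressure 55 mmHg determined.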

Canis familiaris [4] = assay: Compound was tested for its ability to block isoproterenol-induced contractile force in anesthetized dogs.; details: Canis lupus familiaris, read-out: pA2 app (converted)
Canis familiaris [5] = assay: Compound was tested for its ability to block isoproterenol-induced increases in heart rate(HR) in anesthetized dogs.; details: Canis lupus familiaris, read-out: pA2 app (converted)
Canis familiaris [6] = assay: Concentration required to decrease hindlimb perfusion pressure(55 mmHg) in anesthetized dogs after intra arterial administration.; format: functional, Canis lupus familiaris, Artery
Summary of the method: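 Anesthetized mongrel dogs, vascularly isolated pump-perfused hindlimb held at constant blood flow. Vascular resistance was read as change in perfusion pressure. Bolus intraarterial injections into the perfusion circuit, drugs in isotonic saline, rising doses with compound order randomized at each level. Dose to lower perfusion pressure by 55 mmHg was taken. Four dogs, mean ± SE.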

Canis familiaris [7] = assay: Compound was tested for its ability to block isoproterenol-induced vasodilation in anesthetized dogs.; details: Canis lupus familiaris, read-out: pA2 app (converted)

CC(C)NCC(O)COc1cccc2c(O)cccc12 (stereo not given)
logD [1]: 0.56
Relative potency [2]: 0.56
Relative potency (Canis familiaris [3]): 0.28
Kb (Canis familiaris [4]): 0.0324 µM
Kb (Canis familiaris [5]): 0.0759 µM
Dose (Canis familiaris [6]): 1.95 mg
Kb (Canis familiaris [7]): 0.0209 µM

CC(C)NCC(O)COc1ccc(O)c2ccccc12 (stereo not given) [4-HYDROXYPROPRANOLOL SULFATE]
logD [1]: 0.53
Relative potency [2]: 0.77
Relative potency (Canis familiaris [3]): 0.13
Kb (Canis familiaris [4]): 0.0288 µM
Kb (Canis familiaris [5]): 0.0457 µM
Dose (Canis familiaris [6]): 4.35 mg
Kb (Canis familiaris [7]): 0.0316 µM

CC(C)NCC(O)COc1c(O)ccc2ccccc12 (stereo not given)
logD [1]: 1.66
Relative potency [2]: 0.03
Relative potency (Canis familiaris [3]): 1.07
Kb (Canis familiaris [4]): 0.646 µM
Kb (Canis familiaris [5]): 1.35 µM
Dose (Canis familiaris [6]): 0.52 mg
Kb (Canis familiaris [7]): 0.468 µM

CC(C)NCC(O)COc1cccc2ccccc12 (stereo not given) [PROPRANOLOL]
Dose (Canis familiaris [6]): 0.55 mg

CC(C)NCC(O)COc1cc(O)cc2ccccc12 (stereo not given)
logD [1]: 0.57
Relative potency [2]: 0.16
Relative potency (Canis familiaris [3]): 0.06
Kb (Canis familiaris [4]): 0.107 µM
Kb (Canis familiaris [5]): 0.288 µM
Dose (Canis familiaris [6]): 10 mg
Kb (Canis familiaris [7]): 0.0589 µM

CC(C)NCC(O)COc1cccc2cc(O)ccc12 (stereo not given)
logD [1]: 0.46
Relative potency [2]: 3.82
Relative potency (Canis familiaris [3]): 0.22
Kb (Canis familiaris [4]): 0.00437 µM
Kb (Canis familiaris [5]): 0.00977 µM
Dose (Canis familiaris [6]): 2.45 mg
Kb (Canis familiaris [7]): 0.00447 µM

CC(C)NCC(O)COc1cccc2cccc(O)c12 (stereo not given)
logD [1]: 1.4
Relative potency [2]: 0.17
Relative potency (Canis familiaris [3]): 0.94
Kb (Canis familiaris [4]): 0.155 µM
Kb (Canis familiaris [5]): 0.229 µM
Dose (Canis familiaris [6]): 0.58 mg
Kb (Canis familiaris [7]): 0.055 µM

CC(C)NCC(O)COc1cccc2ccc(O)cc12 (stereo not given)
logD [1]: 0.62
Relative potency [2]: 0.95
Relative potency (Canis familiaris [3]): 0.2
Kb (Canis familiaris [4]): 0.0174 µM
Kb (Canis familiaris [5]): 0.0562 µM
Dose (Canis familiaris [6]): 2.8 mg
Kb (Canis familiaris [7]): 0.0263 µM
